Drawing on ChEMBL document CHEMBL3994624, “Antimalarial Pyrido[1,2-a]benzimidazoles: Lead Optimization, Parasite Life Cycle Stage Profile, Mechanistic Evaluation, Killing Kinetics, and in Vivo Oral Efficacy in a Mouse Model” (J Med Chem, 2017), this text covers Activity and MSD for one compound.

Bounds are passed on as bounds.

Common to all, as to format: functional
The test system of assay [1] is Plasmodium berghei. Nature of the assay: Antimalarial activity against GFP-fused Plasmodium berghei ANKA infected in mouse assessed as reduction in parasitemia at 12.5 mg/kg, po administered once daily for 4 days by flow cytometry relative to control. The arrangement: scale not given: the % may be the effect or the level left. (Flow cytometry measures light scatter and fluorescence of single cells or particles in a stream.)

For assay [2], the system named is Plasmodium berghei. Put plainly: Antimalarial activity against GFP-fused Plasmodium berghei ANKA infected in mouse assessed as mouse mean survival days at 3 mg/kg, po administered once daily for 4 days. The method in brief:
(§1)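 P. berghei-infected mice (n=3 per dose) dosed orally once daily on 4 consecutive days at 4, 24, 48 and 72 h after infection; compound in 90/10 Tween80/ethanol (v/v) diluted 10-fold with water. Read-outs were % parasitemia reduction, mean survival time in days and cure; mice with <40% parasitemia reduction euthanized on day 4.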

Assay [3] relates to Plasmodium berghei. Nature of the assay: Antimalarial activity against GFP-fused Plasmodium berghei ANKA infected in mouse assessed as reduction in parasitemia at 50 mg/kg, po administered once daily for 4 days by flow cytometry relative to control. The arrangement: scale not given: the % may be the effect or the level left. The method, boiled down: (§2)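 P. berghei-infected mice, 3 per group. Compound formulated in 90/10 Tween80/ethanol (v/v), diluted 10-fold with water, given orally once daily at 4, 24, 48 and 72 h post-infection. Outcomes: % parasitemia reduction versus untreated control, mean survival days, and cured/infected. Mice with <40% reduction euthanized on day 4.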

Assay [4] has as its system Plasmodium berghei. Put plainly: Antimalarial activity against GFP-fused Plasmodium berghei ANKA infected in mouse assessed as mouse mean survival days at 6 mg/kg, po administered once daily for 4 days.
The subject of assay [5] is Plasmodium berghei. Nature of the assay: Antimalarial activity against GFP-fused Plasmodium berghei ANKA infected in mouse assessed as mouse mean survival days at 25 mg/kg, po administered once daily for 4 days.
The subject of assay [6] is Plasmodium berghei. Nature of the assay: Antimalarial activity against GFP-fused Plasmodium berghei ANKA infected in mouse assessed as mouse mean survival days at 12.5 mg/kg, po administered once daily for 4 days.
Assay [7] concerns Plasmodium berghei. Put plainly: Antimalarial activity against GFP-fused Plasmodium berghei ANKA infected in mouse assessed as reduction in parasitemia at 25 mg/kg, po administered once daily for 4 days by flow cytometry relative to control. The arrangement: scale not given: the % may be the effect or the level left.
For assay [8], the system named is Plasmodium berghei. Put plainly: Antimalarial activity against GFP-fused Plasmodium berghei ANKA infected in mouse assessed as reduction in parasitemia at 6 mg/kg, po administered once daily for 4 days by flow cytometry relative to control. On the set-up: scale not given: the % may be the effect or the level left.
The subject of assay [9] is Plasmodium berghei. Put plainly: Antimalarial activity against GFP-fused Plasmodium berghei ANKA infected in mouse assessed as mouse mean survival days at 50 mg/kg, po administered once daily for 4 days. The method in brief: as §1
Assay [10] concerns Plasmodium berghei. Put plainly: Antimalarial activity against GFP-fused Plasmodium berghei ANKA infected in mouse assessed as reduction in parasitemia at 3 mg/kg, po administered once daily for 4 days by flow cytometry relative to control. On the set-up: scale not given: the % may be the effect or the level left. The method in brief: as §2

Regarding `CCNCCNc1cc(-c2ccc(C(F)(F)F)cc2)c(C#N)c2nc3ccccc3n12.Cl`, the Activity in the assay on Plasmodium berghei [1] is given as 81%; with Plasmodium berghei [3], 96%; in the assay on Plasmodium berghei [7], 96%; in the assay on Plasmodium berghei [8], 38%; in the assay with Plasmodium berghei [10], less than 40%. Moreover, the MSD with Plasmodium berghei [2] came out at 4 days; in the assay on Plasmodium berghei [4], 7 days; with Plasmodium berghei [5], 14 days; in the assay with Plasmodium berghei [6] it was 14 days; with Plasmodium berghei [9], 14 days.
